# Assay results pooled from the literature.
# Lines come from different studies, so protocols differ.
# Organism: Staphylococcus aureus
# Effect on: microbial growth
Structure (SMILES),test,system,setting,MIC
CC(C)CC(=O)Nc1n[nH]c2c1CN(C(=O)C1CCN(C)CC1)C2(C)C,,NCTC8325,,> 30 µM
C/C=C(\C)c1cc(O)c(C)c(OC(=O)c2c(C)cc(O)c(Cl)c2O)c1,broth dilution,16339,,16 µg/mL
Cc1cc(Cl)cc2sc(N(CCCn3ccnc3)C(=O)c3ccco3)nc12,,ATCC25923,,2.6 µM
CN[C@H](CC(C)C)C(=O)N[C@H]1C(=O)N[C@@H](CC(N)=O)C(=O)N[C@H]2C(=O)N[C@H]3C(=O)N[C@H](C(=O)N[C@H](C(=O)O)c4cc(O)cc(O)c4-c4cc3ccc4O)[C@H](O)c3ccc(c(Cl)c3)Oc3cc2cc(c3O[C@@H]2O[C@H](CO)[C@@H](O)[C@H](O)[C@H]2O[C@H]2C[C@](C)(N)[C@H](O)[C@H](C)O2)Oc2ccc(cc2Cl)[C@H]1O,broth dilution,ATCCBAA44,,1 µg/mL
CC(C)Oc1c(NC(=O)c2ccc(NC(=O)[C@H](CC(N)=O)NC(=O)c3ccc(NC(=O)c4ccc(C#N)cc4)cc3)cc2)ccc(C(=O)Nc2ccncc2)c1O,,ATCC29213,,> 64 µg/mL
C/C=C(\C)c1cc(OC(=O)c2c(C)c(Cl)c(O)c(Cl)c2O)c(C)c(O)c1C(=O)O,broth dilution,16339,,> 64 µg/mL
O=C(Nc1ccc2c(c1)OC(F)(F)O2)c1ccc(Cl)c(C(F)(F)F)c1,,NCTC8325,,3 µM
CC(C)Oc1c(NC(=O)c2ccc(NC(=O)[C@H](CC(N)=O)NC(=O)c3ccc(NC(=O)c4ccc5c(c4)COC5=O)cc3)cc2)ccc(C(=O)Nc2ccc(C(=O)O)cc2)c1O,,ATCC29213,,1 µg/mL
Cc1ccc2nc(-c3cc(Br)ccc3O)[nH]c2c1,broth dilution,ATCC29213 MSSA,,64 µg/mL
CN[C@H](CC(C)C)C(=O)N[C@H]1C(=O)N[C@@H](CC(N)=O)C(=O)N[C@H]2C(=O)N[C@H]3C(=O)N[C@H](C(=O)N[C@H](C(=O)O)c4cc(O)cc(O)c4-c4cc3ccc4O)[C@H](O)c3ccc(c(Cl)c3)Oc3cc2cc(c3O[C@@H]2O[C@H](CO)[C@@H](O)[C@H](O)[C@H]2O[C@H]2C[C@](C)(N)[C@H](O)[C@H](C)O2)Oc2ccc(cc2Cl)[C@H]1O,,ATCC25923,,0.39 µg/mL
NC[C@H]1O[C@H](O[C@H]2[C@H](O)[C@@H](O[C@H]3O[C@H](CO)[C@@H](O)[C@H](N)[C@H]3O)[C@H](N)C[C@@H]2N)[C@H](N)C[C@@H]1O,,147,clinical isolate,6.25 µM
CC(=O)NC[C@H]1CN(c2ccc(N3CCOCC3)c(F)c2)C(=O)O1,broth dilution,MRSA NRS119,drug-resistant strain,32 µM
C#CCCC1(CC(=O)NC(C)C)N=N1,,NCTC8325,,> 100 µM
O=C1C=CC(=O)c2c1ccc1c2[nH]c2ccccc21,,ATCC29213,,4 µg/mL
CCCN/C(=N/C)c1ccc(NC(=O)c2ccc(C(=O)Nc3ccc(/C(=N\C)NCCC)cc3)cc2)cc1,,,,16 µg/mL
CC(=O)NCN1N=C(C)C(=NNn2c(-c3ccccc3)nc3ccccc3c2=O)C1=O,broth dilution,,24 h,59.9 µM
CN[C@H](CC(C)C)C(=O)N[C@H]1C(=O)N[C@@H](CC(N)=O)C(=O)N[C@H]2C(=O)N[C@H]3C(=O)N[C@H](C(=O)N[C@H](C(=O)O)c4cc(O)cc(O)c4-c4cc3ccc4O)[C@H](O)c3ccc(c(Cl)c3)Oc3cc2cc(c3O[C@@H]2O[C@H](CO)[C@@H](O)[C@H](O)[C@H]2O[C@H]2C[C@](C)(N)[C@H](O)[C@H](C)O2)Oc2ccc(cc2Cl)[C@H]1O,broth dilution,CCARM3090,,0.5 µg/mL
CCCCCCC#Cc1cncc(-c2nnc(SCc3ccc(C#N)cc3)n2C)c1,,MRSA,drug-resistant strain,≥ 20 µg/mL
OCCn1cc(-c2cnc3nnn(Cc4ccc5ncccc5c4)c3n2)cn1,,NCTC8325,,> 30 µM
O=C1NC(=O)C(Cc2ccc(O)cc2)S1 (stereo not shown),,,,> 128 µg/mL
CC(C)Oc1c(NC(=O)c2ccc(NC(=O)[C@H](CC(N)=O)NC(=O)c3ccc(NC(=O)c4cccc(N)c4)cc3)cc2)ccc(C(=O)Nc2ccc(C(=O)O)cc2)c1O,,ATCC29213,,> 64 µg/mL
Oc1ccc(Br)cc1-c1nc2ccccc2[nH]1,broth dilution,ATCC29213 MSSA,,64 µg/mL
CC1(C)S[C@@H]2[C@H](NC(=O)[C@H](N)c3ccccc3)C(=O)N2[C@H]1C(=O)O,broth dilution,MRSA,,32 µg/mL
CCOc1ccc(-c2nc3ccccc3n2Cc2ccccc2)cc1,broth dilution,ATCC29213 MSSA,,64 µg/mL
CSc1nc(C)c(Cl)c(O)n1,,,,> 128 µg/mL
CC(C)Oc1c(NC(=O)c2ccc(NC(=O)[C@H](CC(N)=O)NC(=O)c3ccc(NC(=O)c4ccc([N+](=O)[O-])c5cccnc45)cc3)cc2)ccc(C(=O)Nc2ccc(C(=O)O)cc2)c1O,,ATCC29213,,> 64 µg/mL
O=C1NC(=S)N/C1=C\c1c2ccccc2c(-c2ccc(N(c3ccccc3)c3ccccc3)cc2)c2ccccc12,broth dilution,ATCC25923,,> 1000 µg/mL
Cc1cc(Nc2nc(N[C@@H](C)c3ccc(F)cc3)c(C#N)cc2F)n[nH]1,,NCTC8325,,30 µM
Cc1cc(/C=C2\Sc3ccccc3N2CCCN2CCC(C)CC2)c2ccccc2[n+]1C.[I-],broth dilution,ATCCBAA44,,1 µg/mL
COC1/C=C/OC2(C)Oc3c(C)c(O)c4c(O)c(c5c(nc6cc(C)ccn65)c4c3C2=O)NC(=O)/C(C)=C\C=C\C(C)C(O)C(C)C(O)C(C)C(OC(C)=O)C1C (stereo not shown),,,,≤ 0.06 µg/mL
CC[C@H]1OC(=O)[C@H](C)[C@@H](O[C@H]2C[C@@](C)(OC)[C@@H](O)[C@H](C)O2)[C@H](C)[C@@H](O[C@@H]2O[C@H](C)C[C@H](N(C)C)[C@H]2O)[C@](C)(O)C[C@@H](C)C(=O)[C@H](C)[C@@H](O)[C@]1(C)O,,156,clinical isolate,> 100 µM
CCCC(=O)Oc1c(C)c(O)c(C(=O)/C=C/c2ccccc2)c(OC)c1C,broth dilution,ATCC25923,,> 5000 µg/mL
O=C(O)CN1C(=O)/C(=C/c2c3ccccc3c(-c3ccc(N(c4ccccc4)c4ccccc4)cc3)c3ccccc23)NC1=S,broth dilution,ATCC25923,,> 1000 µg/mL
CSc1nc(Cl)cc(Sc2nnc(-c3cc(C(F)(F)F)cc(C(F)(F)F)c3)[nH]2)n1,,83254,,2.1 µM
O=C1NC(=O)/C(=C\c2ccc3nccnc3c2)S1,,NCTC8325,,> 30 µM
O=C(O)c1cn(C2CC2)c2cc(N3CCNCC3)c(F)cc2c1=O,broth dilution,ATCC25923,,0.49 µg/mL
COc1cc(OC)c2cc(C(=O)NCc3ccc(Br)cc3)cc(O)c2c1,broth dilution,ATCC29213 MSSA,,32 µg/mL
COc1c(C)c(OS(=O)(=O)c2ccc3ccccc3c2)c(C)c(O)c1C(=O)/C=C/c1ccccc1,broth dilution,ATCC25923,,2500 µg/mL
C[C@@H](O)[C@H]1C(=O)N2C(C(=O)O)=C(S[C@H]3C[C@@H](C(=O)N4CC[C@H](NC(=O)CNC(=N)N)C4)N(C)C3)[C@H](C)[C@H]12,,MRSA,,8 µg/mL
O=C(CCCCCCCC[P+](c1ccccc1)(c1ccccc1)c1ccccc1)Nc1cc(O)c(O)c(O)c1.[Br-],broth dilution,ATCC43300 MRSA,18 h,16 µg/mL
O=C1NC(=S)S/C1=C\c1ccc(-c2ccc(N(c3ccccc3)c3ccccc3)cc2)cc1,broth dilution,ATCC25923,,250 µg/mL
c1cncc(-c2nc3ccccc3[nH]2)c1,broth dilution,ATCC29213 MSSA,,128 µg/mL
Cc1ccc(C)n1-c1ccc(-c2nnc(-c3ccc(N(C)C)cc3)[nH]2)cc1,broth dilution,ATCC11632,18 h,8 µg/mL
COc1ccc(-c2nc3ccccc3n2Cc2ccccc2)cc1OC,broth dilution,ATCC29213 MSSA,,4 µg/mL
C/C=C(\C)c1cc(OC(=O)c2c(O)c(C)c(O)c(Cl)c2/C(C)=C/C)c(C)c(O)c1C(=O)O,broth dilution,745524,,32 µg/mL
CC(C)Oc1c(NC(=O)c2ccc(NC(=O)[C@H](CC(N)=O)NC(=O)c3ccc(CCNC(=O)c4ccc(C#N)cc4)cc3)cc2)ccc(C(=O)Nc2ccc(C(=O)O)cc2)c1O,,ATCC29213,,> 64 µg/mL
CC1=NN(CNc2ccccc2[N+](=O)[O-])C(=O)C1=NNn1c(-c2ccccc2)nc2ccccc2c1=O,broth dilution,,24 h,50.4 µM
Clc1ccc(-c2nc3ccccc3n2Cc2ccccc2)cc1,broth dilution,ATCC29213 MSSA,,64 µg/mL
CO[C@H]1[C@H](O[C@H]([C@H]2O[C@@H](n3ccc(=O)[nH]c3=O)[C@H](O)[C@@H]2O)[C@H](NCCCNC(=O)[C@H](CC(C)C)NC(=O)[C@@H](NC(=O)N[C@H](C(=O)O)C(C)C)[C@@H]2CCNC(=N)N2)C(=O)O)O[C@H](CN)[C@H]1O,,NEWMAN,,> 80 µg/mL
COc1cccc(NCc2ccc(Oc3ccccn3)cc2)c1,,,,1.6 µg/mL
O=C(CCCCCCCCCC[P+](c1ccccc1)(c1ccccc1)c1ccccc1)Nc1cc(O)c(O)c(O)c1.[Br-],broth dilution,ATCC43300 MRSA,18 h,2 µg/mL
Cc1ccc2nc(-c3ccc(Cl)cc3Cl)[nH]c2c1,broth dilution,ATCC29213 MSSA,,64 µg/mL
Cc1nc(N)sc1-c1ccnc(Nc2ccc(N3CCOCC3)cc2)n1,,NCTC8325,,> 30 µM
CC(C)Oc1c(NC(=O)c2ccc(NC(=O)[C@H](CC(N)=O)NC(=O)c3ccc(NC(=O)c4ccc(C#N)cc4)cc3)cc2)ccc(C(=O)Nc2cccc(C(=O)O)c2)c1O,,ATCC29213,,2 µg/mL
O=C1NC(=S)N/C1=C\c1ccc(-c2ccc(N(c3ccccc3)c3ccccc3)cc2)c2ccccc12,broth dilution,ATCC43300,,> 1000 µg/mL
CCOc1ccc(-c2nc3cc(-c4nc5cc(N6CCN(C)CC6)ccc5[nH]4)ccc3[nH]2)cc1,broth dilution,29213,24 h,2 to 4 µg/mL
FC(F)c1nc2ccccc2n1-c1nc(N2CCOCC2)nc(N2CCOCC2)n1,,NCTC8325,,> 30 µM
c1ccc2[nH]c(-c3ccc4c(c3)OCO4)nc2c1,broth dilution,ATCC29213 MSSA,,128 µg/mL
